OX1R antag-1: human HCRTR1 antagonism | CHO/OX1R cells, Fluo-8 calcium fluorescence, orexin A | 330,000 compounds, 0.43% hits | O43613 | inhibition, % at 5 µM;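 active means inhibition above its plate's threshold, mean inhibition of all tested compounds on the plate plus 3 SD, cut at about 37% in these data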;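 further: 0% = orexin A challenge wells and 100% = SB-334867-A antagonist wells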
OX1R antag-2: antagonists of human orexin 1 receptor (OX1R); O43613; inhibition, % at 6.6 µM; OX1R-expressing cells, FRET antagonist read-out; 330,000 compounds, 1.8% hits; in the data active means inhibition mostly above about 38%, no sharp cut-off; inactive means mostly below about 40%;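 further: 0% = agonist challenge alone and 100% = reference antagonist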
GPR7 antagonist: human neuropeptides B/W receptor 1 antagonism. P48145. GPR7-expressing cells, fluorescence antagonist assay. inhibition, % at 4.4 µM. 290,000 compounds, 1.1% hits; in the data active means inhibition above about 16%, passing the limit was not always enough;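 further: cells stimulated with the agonist NPW; 0% = agonist with vehicle and 100% = vehicle without agonist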
CHO parental Ca: signal in parental CHO cells, OX1R antagonist counter-screen; parental CHO-K1, ATP-induced calcium, Fluo-8 fluorescence; inhibition, % at 5.6 µM; 330,000 compounds, 0.63% hits; AID 463079;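 active means inhibition above that plate's mean sample inhibition plus 3 SD, cut at about 26% in these data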;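 further: 0% = ATP-challenged DMSO wells and 100% = DMSO wells without ATP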
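Assay system: untransfected parental CHO cell line. Also added: ATP agonist challenge. Dosing: one dose, 5.6 µM nominal. Measured by: Fluo-8 fluorescence. Read-out: % inhibition. Benchmarks: ATP wells versus no-ATP DMSO wells. Repeats: no replicates.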
GalR3 antagonist: blocks the human galanin receptor 3. HEK293 GalR3-CNG cAMP membrane potential fluorescence; galR3 body fused to GalR1 C-terminus. inhibition, % at 3 µM. 360,000 compounds, 0.44% hits. O60755;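 active means inhibition above the screen-wide average plus 3 SD, cut at about 13% in these data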;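 further: forskolin and galanin both at EC90 stimulate the cells; cAMP rise reported by CNG channel membrane potential dye signal; 0% = forskolin plus galanin with DMSO and 100% = forskolin alone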
Target sequence (O60755 1-299 limits assumed): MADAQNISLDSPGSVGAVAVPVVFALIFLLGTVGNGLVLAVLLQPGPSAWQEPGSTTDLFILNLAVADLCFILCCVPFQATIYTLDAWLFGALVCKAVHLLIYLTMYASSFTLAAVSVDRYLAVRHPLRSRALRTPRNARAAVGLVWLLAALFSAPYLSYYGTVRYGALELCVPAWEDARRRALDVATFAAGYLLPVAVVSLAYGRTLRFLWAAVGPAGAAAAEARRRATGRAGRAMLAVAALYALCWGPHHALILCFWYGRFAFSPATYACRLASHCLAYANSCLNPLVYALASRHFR
OX1R HTRF confirm: confirmation of human orexin 1 receptor antagonists, HTRF format | AID 492964 | 1,800 compounds, 49% hits | inhibition, % at 6.6 µM | shares compounds with OX1R antag-2 | OX1R-expressing cells, HTRF antagonist assay; in the data active means inhibition above about 55%;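 further: CHO cells expressing OX1R stimulated with orexin A at about EC80; 0% = agonist challenge alone and 100% = reference antagonist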
CHO-K1 HTRF cnt: counter-screen for OX1R antagonists: effect in parental CHO-K1 cells; 1,800 compounds, 48% hits; HTRF counterscreen; AID 493232; inhibition, % at 6.6 µM; shares compounds with OX1R antag-2; in the data active means inhibition above about 17%;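 further: 0% = agonist challenge with vehicle and 100% = vehicle alone without agonist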
* hit, by the source's call; nt = not tested or not shown. Only some compounds are listed: those with a hit (about 3.1% of all), similar ones and a draw of the others.

SMILES	OX1R antag-1	OX1R antag-2	GPR7 antagonist	CHO parental Ca	GalR3 antagonist	OX1R HTRF confirm	CHO-K1 HTRF cnt
C=CCOc1ccc(CNc2ccc3[nH]c(=O)[nH]c3c2)cc1OCC	-5	112*	9	-2	-5	20	5
Cn1ncc2c(Nc3ccc4ccccc4c3)ncnc21	-20	78*	-4	-17	-2	78*	2
O=C(Nc1ccc2nc3n(c(=O)c2c1)CCCCC3)c1cc([N+](=O)[O-])ccc1F	-16	39	7	-15	-3	nt	nt
CC1CN(c2ccc([N+](=O)[O-])nc2)CC(C)O1 (centres undefined)	-5	82*	-14	15	-1	36	47*
O=C1c2cccc3cccc(c23)C(=O)N1CC1CCN(CC(O)COc2ccc3ccccc3c2)CC1 (centres undefined)	7	23	nt	9	-3	nt	nt
Cc1ccc(CN2CCN(/N=C/c3ccc(C)s3)CC2)c(C)c1	-5	15	-11	-14	3	nt	nt
COC(=O)c1sccc1NC(=O)COc1ccccc1Cl	-101	79*	0	-35	-5	56*	6
CC(=O)C1=C(C)N(Cc2ccc(F)cc2)C(=S)NC1c1ccc(Cl)cc1 (centres undefined)	nt	nt	nt	nt	-4	nt	nt
CCn1c(SCc2nc(-c3cccs3)no2)nnc1-c1c[nH]c2ccccc12	10	81*	14	-25	-6	43	3
O=C(CSc1nc2ccccc2[nH]1)Nc1cc(C(F)(F)F)ccc1N1CCOCC1	26	87*	-8	-16	-5	53	1
N#Cc1cccc(C(=O)OCC(=O)c2ccc3c(c2)NC(=O)CO3)c1	-6	12	nt	-2	-3	nt	nt
CCn1c2ccccc2c2cc(NC(=O)COC(=O)c3cc(OC)c(OC)cc3OC)ccc21	19	80*	-7	-17	1	89*	12
COc1ccc(C(=O)Nc2ccc3ccccc3n2)cc1OC	-2	77*	-1	-17	-11	78*	1
C=CCNc1sc(C(=O)c2ccccc2)c(N)c1-c1nc2ccccc2s1	-8	93*	1	-18	nt	35	7
COc1cc(-c2nc3cnccn3c2Nc2ccc(C)cc2)ccc1O	-13	7	0	-8	-6	nt	nt
O=C(CC1SC(=Nc2ccc3c(c2)OCCO3)NC1=O)Nc1ccc(F)cc1F (centres undefined)	-36	7	-14	-2	-1	nt	nt
CCOC(=O)/C(C#N)=C\C=C1C=CN(C)C=C1	3	100*	-3	6	-3	51	62*
Cc1ccc(NC(=O)c2ccncc2)cc1[N+](=O)[O-]	-1	105*	-1	-17	-2	32	32*
COc1ccc(N(Cc2ccccc2)S(=O)(=O)c2cc(C(=O)O)ccc2Cl)cc1	-2	23	-11	-9	-7	nt	nt
COc1ccc(-c2csc(NC(=O)CS(=O)(=O)c3ccccc3)n2)cc1	-20	15	nt	-1	-4	nt	nt
CCOC(=O)c1c(=O)n(O)c2ccc(OC)cc2[n+]1[O-]	14	118*	-6	4	-3	30	62*
O=c1ccc2cc(S(=O)(=O)NCc3ccccc3)ccc2[nH]1	-5	-1	9	6	nt	nt	nt
CN(C)C(=O)CSc1nnc(-c2ccco2)n1-c1ccccc1	nt	nt	nt	nt	-5	nt	nt
CCOC(=O)c1cc2c(=O)n3ccccc3nc2n(CCCOC)c1=NC(=O)C(C)(C)C	-41	84*	3	-21	2	21	27*
O=C(O)c1ccccc1-n1ncc2c1/C(=C/c1ccc(Cl)cc1)CC2	-9	12	-9	-11	-6	nt	nt
CCc1ccc(NS(=O)(=O)c2cc3[nH]c(=O)c(=O)[nH]c3cc2C)cc1	-12	10	-8	-4	-10	nt	nt
CCC(C)c1ccc(NC(=S)N2CCN(C(=O)C3CCCO3)CC2)cc1 (centres undefined)	-22	5	-7	-5	-1	nt	nt
COc1ccccc1/C=N/N1C(=O)c2cccc3cccc(c23)C1=O	-8	97*	0	-7	3	48	55*
O=C(NCCN1CCOCC1)c1ccc([N+](=O)[O-])cc1[N+](=O)[O-]	-13	179*	0	-10	-2	73*	81*
O=C(COC(=O)CN1C(=O)C(=O)c2ccccc21)OCN1C(=O)c2ccccc2C1=O	-15	84*	-4	-1	-9	19	6

Bioassay records as filed in PubChem.
